Compound activity: PubChem BioAssay, Broad Institute
The list is not random: actives were taken first. Their share in the collection is about 2.2%.
CDK5 p35 inh: inhibitors of human CDK5/p35 kinase, primary screen, biochemical, single concentration; Cyclin-dependent kinase 5 (Homo sapiens) + Cyclin-dependent kinase 5 activator 1 (Homo …; Recombinant CDK5/p35, ADP-Glo luminescence, 60 min; inhibition, % at 10 µM; 330,000 tested, 0.01% active; AID 488839, 2010;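 active means highest replicate inhibition of at least 50% and at least 75% of replicates reaching 50%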;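 further: plate controls were DMSO neutral control for no effect and GW8510 at 10 µM for full effect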
Rtt109 Vps75: inhibitors of C. albicans Rtt109/Vps75 HAT, primary screen, biochemical, ThioGlo CoA-SH fluorescence, plate reader | Histone acetyltransferase RTT109 (Candida albicans (strain SC5314 / ATCC MYA-2876)), … | purified Rtt109/Vps75, 4 h | 330,000 tested, 0.16% active | inhibition, % at 34.9 µM | AID 540336, 2011;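 active means inhibition of at least 50% in every replicate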
dFosB activator: activators of delta FosB homodimer, primary screen, biochemical, fluorescence polarization, TAMRA-CDK5 oligo, single point; AID 493131, 2011; purified delta FosB; percent of positive-control signal above neutral wells; activation, % at 25 µM; Protein FosB (Mus musculus), P13346; 340,000 tested, 0.99% active;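 active means mean activation above about 17%, with every replicate also reaching it, limit read from the data, passing the limit was not always enough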
Target sequence (P13346 whole entry, looked up): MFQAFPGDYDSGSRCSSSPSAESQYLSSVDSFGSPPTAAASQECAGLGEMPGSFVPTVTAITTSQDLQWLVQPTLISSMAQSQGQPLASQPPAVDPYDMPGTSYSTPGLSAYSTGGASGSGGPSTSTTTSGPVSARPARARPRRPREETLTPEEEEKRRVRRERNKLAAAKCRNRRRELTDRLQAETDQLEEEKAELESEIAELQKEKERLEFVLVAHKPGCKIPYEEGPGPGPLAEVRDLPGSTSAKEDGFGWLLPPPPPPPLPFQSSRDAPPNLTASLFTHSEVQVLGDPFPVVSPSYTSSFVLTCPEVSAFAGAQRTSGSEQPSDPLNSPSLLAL
DYRK1A inh: rat Dyrk1A kinase inhibitors, primary screen, biochemical, single point, plate reader. 310,000 tested, 0.43% active. inhibition, % at 12.5 µM. AID 504441, 2011. ADP-Glo luminescence, NFATc1 peptide; in the data active means inhibition above about 50%;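 further: plate controls were vehicle with enzyme for no effect and no enzyme for full effect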
CAL PDZ FP-1: CAL PDZ peptide-binding inhibitors, primary screen, biochemical, fluorescence polarization, Cer-tagged CAL PDZ, HTS. purified CAL PDZ, TMR-peptide fluorescence polarization, 1 h. inhibition, % at 20 µM. 330,000 tested, 0.02% active. AID 504414, 2011;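 active means highest replicate inhibition of at least 40%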;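 further: plate controls were DMSO neutral control wells for no effect and unlabeled competitor peptide control wells for full effect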
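Assay system – tagged CAL PDZ protein CerCALP, purified · Timing – 1 h at RT · Compound – single point, 20 µM · Measured by – fluorescence polarization from S- and P-plane intensities, G-factor corrected · Evaluation – inhibition from polarization loss · Probe or stimulus – TMR reporter peptide T*-PRC34 · Buffer or medium – pH 7.4 phosphate-saline buffer, reducing agent, detergent, IgG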
CAL PDZ FP-2: untagged CAL PDZ binding inhibitors, primary screen, biochemical, fluorescence polarization, HTS; AID 602252, 2012; purified CAL PDZ, TMR-peptide fluorescence polarization, 1 h; inhibition, % at 24.9 µM; 300,000 tested, 0.92% active;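 active means mean inhibition of at least 30% with at least half of replicates also reaching 30%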;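 further: 0% = DMSO neutral control and 100% = excess unlabeled competitor peptide PRC23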
The depositor's hits bear a star; . = not tested or not shown.

SMILES | CDK5 p35 inh | Rtt109 Vps75 | dFosB activator | DYRK1A inh | CAL PDZ FP-1 | CAL PDZ FP-2
O=C(Nc1ccc2c(c1)C(=O)OC2)c1ccc(F)cc1F | -1 | . | -1 | . | 0 | -2
COc1ccc(C(C)NC(=O)c2ccncc2)cc1OC (stereo not given) | -4 | 2 | 0 | . | 0 | 76*
Cc1ccc(C)c(NC(=O)/C(C#N)=C/c2cn(CC(=O)NCc3ccco3)c3ccccc23)c1 | -2 | -7 | -7 | -3 | -1 | 44*
Cc1cccc(NC(=O)c2sccc2-n2cccc2)c1C | -2 | -8 | -7 | 1 | . | 32*
COc1cccc(Oc2coc3cc(OC(=O)N4CCOCC4)ccc3c2=O)c1 | -2 | . | -17 | -1 | -1 | 0
O=C(COC(=O)CCC(=O)c1cccs1)Nc1ccccc1C(F)(F)F | -2 | -2 | 2 | -2 | 0 | -3
COc1ccc(-n2nc(C(=O)Nc3ccc4c(c3)OCO4)c3ccccc3c2=O)c(OC)c1 | 0 | 9 | 13 | -1 | 0 | -1
Cc1nc(-c2cccc(NC(=O)c3ccc(Br)o3)c2)cs1 | -2 | 3 | -24 | 9 | -2 | -6
Cn1cc(/C=N/NC(=O)c2ccccc2O)c2ccccc21 | 0 | 5 | -3 | . | 0 | -2
CCN(CC)c1ccc(C(=S)N2CCN(c3ccccc3)CC2)cc1 | 0 | 53* | -7 | -1 | -2 | -2
CCCCCCn1cc(C(=O)O)c(=O)c2cc(F)c(N3CCN(C)CC3)cc21 | 0 | 4 | -11 | 7 | -1 | 30*
CCN1C(=O)[C@H]2[C@@H](c3ccc(-c4ccc(OC)cc4)cc3)N[C@@](C)(C(=O)OC)[C@H]2C1=O | -1 | -6 | -14 | 0 | 0 | -2
O=C1CC(c2ccccc2)=C(c2ccccc2)C1 | 0 | 1 | -7 | -3 | 50* | -4
COc1ccc(NC(=O)Cn2nnc(-c3ccccc3NC(=O)c3ccco3)n2)cc1 | 1 | -6 | 26* | 1 | 0 | -1
Cc1sc2c3ccsc3ccc2[n+]1C | 2 | 115* | -5 | -3 | 0 | -8
NC(=O)c1cc(S(=O)(=O)N2CCCC2)ccc1OCCOc1ccccc1F | 0 | 4 | 0 | -4 | 0 | 44*
CCOc1ccc(-c2c(C(=O)N/N=C/c3ccccc3)nnn2-c2nonc2N)cc1 | 0 | -4 | 1 | -2 | 0 | -5
Nc1c(N(CCC2=CCCCC2)C(=O)CCCOc2ccccc2)c(=O)[nH]c(=O)n1Cc1ccccc1 | 0 | 6 | 7 | -5 | -1 | 49*
O=C(CCN1N=C(c2ccccc2)CCC1=O)NCCCN1CCOCC1 | -1 | 1 | -4 | 2 | -1 | 64*
Oc1[nH]c2ccccc2c1N=Nc1nc(Nc2ccccc2)nc(N2CCOCC2)n1 | 1 | 3 | 47* | -4 | -2 | -3
COc1cc(/C=C/C(=O)OCC(=O)Nc2ccc(S(=O)(=O)N3CCCC3)cc2)ccc1O | 1 | 19 | -13 | 2 | -2 | -2
COCCNC(=O)CCN1N=C(c2ccccc2)CCC1=O | 0 | -3 | 3 | 6 | -1 | 1
COC(=O)c1ccc(Cl)c(NC(=O)CN(c2ccccc2)S(=O)(=O)c2ccc(OC)cc2)c1 | . | 10 | -7 | 5 | -2 | -3
O=C(c1cccc(S(=O)(=O)NCc2ccccc2)c1)N1CCCC1 | -1 | 1 | 0 | -1 | -1 | 85*
Cc1ccc2ccc(C(Nc3cccc(C(F)(F)F)c3)c3cccnc3)c(O)c2n1 (stereo not given) | -1 | . | -2 | 4 | 0 | 43*
O=C(NC(=S)Nc1ccc(Oc2ccccc2)cc1)c1ccc(Cl)cc1 | -2 | 55* | -9 | -4 | -2 | 0
CCCCNC(=S)Nc1ccc2nc(N3CCN(CC)CC3)cc(C)c2c1 | 1 | 1 | -5 | 6 | 1 | -1
